Tests used:
[1] = system: MDA-MB-231 cells; experiment: qRT-PCR of epithelial and mesenchymal genes; type: cell-based, human; conditions: MDA-MB-231, 1 μM, 72 hours
Outline: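 MDA-MB-231 cells in 5% charcoal-stripped DMEM were pre-exposed for 72 h to test compound (1 μM) or DMSO. RNA was then isolated and gene expression measured by quantitative real-time PCR.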

[2] = system: TU-BcX-4IC cells; experiment: Phalloidin immunofluorescence with morphometric quantification; type: cell-based, human; conditions: 1 μM, 72 hours
[3] = system: MDA-MB-231 cells; experiment: Crystal violet staining, cells remaining / viability dose-response; type: cell-based, human
Outline: (§1)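 Cells were plated at 5,000/well in 5% charcoal-stripped DMEM for 48 h, then exposed to test compound or DMSO vehicle for 72 h at 37 °C, 5% CO2. They were fixed with glutaraldehyde for 20 min and stained for 20 min with 0.1% crystal violet in 90% methanol. After overnight drying, cells were lysed in 33% acetic acid and read at 620 nm. Signal was normalized to DMSO and plotted as dose-response.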

[4] = system: TU-BcX-4IC M2 spheres; experiment: Mammosphere formation and area quantification; type: cell-based, human; conditions: 7 days treatment
Outline: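 Cells were plated at 1,000/well in low-attachment plates in serum-free F12/DMEM with B-27 and left 24 h to form spheres. Spheres were then exposed to test compound or DMSO for one week, re-dosed every three days. Spheres were imaged at 40X or 100X, and length and width were measured to calculate area, which was compared with DMSO controls.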

[5] = system: MDA-MB-231 M2 spheres; experiment: Mammosphere formation and area quantification; type: cell-based, human; conditions: MDA-MB-231, 7 days treatment
Outline: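 MDA-MB-231 cells were seeded at 1,000/well in low-attachment wells in serum-free F12/DMEM plus B-27 and allowed 24 h to form spheres. Spheres were then treated with test compound or DMSO for one week, re-dosed every three days. Imaging was at 40X or 100X. Sphere length and width were measured, area was calculated, and values were compared with DMSO controls.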

[6] = system: TU-BcX-4IC cells; experiment: qRT-PCR of epithelial and mesenchymal genes; type: cell-based, human; conditions: 1 μM, 72 hours
Outline: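 Cells were treated 72 h with test compound (1 μM) or DMSO. Total RNA was column-isolated and checked for quantity and quality by absorbance (260, 280 nm). Then 2 μg total RNA was reverse-transcribed and gene expression measured by qRT-PCR.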

[7] = system: TU-BcX-2K1 tumors; experiment: qRT-PCR of ex vivo treated PDX tumor pieces; type: cell-based, human; conditions: TU-BcX-2K1 tumor pieces, 1 μM, 72 hours
[8] = system: BT-549 cells; experiment: Crystal violet staining, cells remaining / viability dose-response; type: cell-based, human
Outline: as §1

[9] = target: RET (Homo sapiens, UniProt P07949); experiment: Kinase inhibition assay; type: biochemical; conditions: 1 μM
Chain of RET (P07949 29-1114): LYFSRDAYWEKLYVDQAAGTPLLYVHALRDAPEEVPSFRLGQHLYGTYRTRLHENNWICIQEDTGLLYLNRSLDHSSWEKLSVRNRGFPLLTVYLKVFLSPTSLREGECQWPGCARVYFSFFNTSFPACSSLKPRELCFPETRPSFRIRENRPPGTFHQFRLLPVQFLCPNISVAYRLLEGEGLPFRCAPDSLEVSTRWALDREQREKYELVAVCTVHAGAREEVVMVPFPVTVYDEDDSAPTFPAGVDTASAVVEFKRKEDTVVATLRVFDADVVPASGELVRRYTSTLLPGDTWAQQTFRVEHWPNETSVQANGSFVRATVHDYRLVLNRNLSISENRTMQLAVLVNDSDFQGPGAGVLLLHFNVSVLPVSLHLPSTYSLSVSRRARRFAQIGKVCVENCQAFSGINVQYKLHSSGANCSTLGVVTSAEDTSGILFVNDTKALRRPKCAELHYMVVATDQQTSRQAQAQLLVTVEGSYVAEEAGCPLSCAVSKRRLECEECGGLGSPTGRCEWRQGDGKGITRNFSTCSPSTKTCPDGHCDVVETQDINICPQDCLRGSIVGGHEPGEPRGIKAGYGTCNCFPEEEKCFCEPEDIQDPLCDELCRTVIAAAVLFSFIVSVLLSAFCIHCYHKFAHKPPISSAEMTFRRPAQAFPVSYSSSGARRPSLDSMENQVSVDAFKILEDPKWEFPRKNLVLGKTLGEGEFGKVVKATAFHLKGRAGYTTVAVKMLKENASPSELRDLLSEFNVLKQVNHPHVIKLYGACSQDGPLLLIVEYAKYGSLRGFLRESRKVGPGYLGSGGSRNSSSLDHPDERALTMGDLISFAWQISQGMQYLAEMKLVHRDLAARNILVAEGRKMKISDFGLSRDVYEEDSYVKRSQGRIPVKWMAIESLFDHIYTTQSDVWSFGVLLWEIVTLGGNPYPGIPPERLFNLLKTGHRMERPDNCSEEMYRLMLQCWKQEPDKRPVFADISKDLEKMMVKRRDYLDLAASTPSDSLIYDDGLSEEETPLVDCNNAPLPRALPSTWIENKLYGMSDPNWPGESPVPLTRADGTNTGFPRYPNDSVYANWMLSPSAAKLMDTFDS

[10] = system: PDX organoids (PDX-Os) created from TU-BcX-4IC; experiment: Live/dead fluorescence stain of patient-derived organoids; type: cell-based; conditions: 1 μM, 72 hours, Calcein-AM/EthD-III
Outline: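 Explants (2 × 2 mm) from passaged TU-BcX-4IC tumours were grown out for 7 days in 3D culture, giving mixed tumour and stromal cells. Organoids were moved to ultra-low-attachment spheroid wells and exposed to test compound or DMSO for 72 h. They were then stained with Calcein-AM (2 μM, live) and EthD-III (5 μM, dead) and imaged by confocal microscopy, 5 images per well.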

[11] = system: TU-BcX-4IC PDX model; experiment: In vivo treatment of TU-BcX-4IC implants, tumor growth and metastasis; design: species or system SCID/Beige mice; conditions: 25 mg/kg bid intraperitoneally, 15 days, vs DMSO vehicle
Outline: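 Female SCID/Beige mice (5/group) received bilateral mammary fat pad implants of TU-BcX-4IC tumour pieces (3 × 3 mm). Twice-daily intraperitoneal dosing with test compound or DMSO vehicle began 24 h after implantation. At sacrifice, lungs and livers were formalin-fixed, paraffin-embedded, sectioned and H&E-stained. Lesion area and number per section were quantified.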

[12] = system: TU-BcX-4IC explants; experiment: Western blot of treated PDX tumor explants; type: cell-based, human; conditions: 24 hours
[13] = target: BRSK2 (Homo sapiens, UniProt Q8IWQ3); experiment: Kinase inhibition assay; type: biochemical; conditions: 1 μM
Chain of BRSK2 (Q8IWQ3 whole entry): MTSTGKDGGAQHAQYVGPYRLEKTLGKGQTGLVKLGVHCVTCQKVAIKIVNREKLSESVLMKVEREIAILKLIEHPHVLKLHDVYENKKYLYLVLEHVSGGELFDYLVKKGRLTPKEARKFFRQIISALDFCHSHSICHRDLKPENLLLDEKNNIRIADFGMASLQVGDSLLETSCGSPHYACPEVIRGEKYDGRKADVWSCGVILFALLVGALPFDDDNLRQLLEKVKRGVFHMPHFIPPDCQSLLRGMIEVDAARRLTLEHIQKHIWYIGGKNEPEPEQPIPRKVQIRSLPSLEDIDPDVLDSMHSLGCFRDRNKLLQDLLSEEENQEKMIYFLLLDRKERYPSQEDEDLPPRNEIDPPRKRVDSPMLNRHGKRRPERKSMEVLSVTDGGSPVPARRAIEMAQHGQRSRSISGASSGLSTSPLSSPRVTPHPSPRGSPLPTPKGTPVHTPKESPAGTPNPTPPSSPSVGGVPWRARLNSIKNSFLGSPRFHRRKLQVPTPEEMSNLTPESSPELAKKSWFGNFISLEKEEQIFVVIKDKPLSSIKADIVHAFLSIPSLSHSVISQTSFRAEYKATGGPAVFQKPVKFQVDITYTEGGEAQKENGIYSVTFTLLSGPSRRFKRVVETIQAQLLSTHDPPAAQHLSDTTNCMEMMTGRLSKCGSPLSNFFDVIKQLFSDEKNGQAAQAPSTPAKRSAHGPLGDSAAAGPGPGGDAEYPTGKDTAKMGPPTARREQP

[14] = target: LOK (Homo sapiens, UniProt O94804); experiment: Kinase inhibition assay; type: biochemical; conditions: 1 μM
Chain of LOK (O94804 whole entry): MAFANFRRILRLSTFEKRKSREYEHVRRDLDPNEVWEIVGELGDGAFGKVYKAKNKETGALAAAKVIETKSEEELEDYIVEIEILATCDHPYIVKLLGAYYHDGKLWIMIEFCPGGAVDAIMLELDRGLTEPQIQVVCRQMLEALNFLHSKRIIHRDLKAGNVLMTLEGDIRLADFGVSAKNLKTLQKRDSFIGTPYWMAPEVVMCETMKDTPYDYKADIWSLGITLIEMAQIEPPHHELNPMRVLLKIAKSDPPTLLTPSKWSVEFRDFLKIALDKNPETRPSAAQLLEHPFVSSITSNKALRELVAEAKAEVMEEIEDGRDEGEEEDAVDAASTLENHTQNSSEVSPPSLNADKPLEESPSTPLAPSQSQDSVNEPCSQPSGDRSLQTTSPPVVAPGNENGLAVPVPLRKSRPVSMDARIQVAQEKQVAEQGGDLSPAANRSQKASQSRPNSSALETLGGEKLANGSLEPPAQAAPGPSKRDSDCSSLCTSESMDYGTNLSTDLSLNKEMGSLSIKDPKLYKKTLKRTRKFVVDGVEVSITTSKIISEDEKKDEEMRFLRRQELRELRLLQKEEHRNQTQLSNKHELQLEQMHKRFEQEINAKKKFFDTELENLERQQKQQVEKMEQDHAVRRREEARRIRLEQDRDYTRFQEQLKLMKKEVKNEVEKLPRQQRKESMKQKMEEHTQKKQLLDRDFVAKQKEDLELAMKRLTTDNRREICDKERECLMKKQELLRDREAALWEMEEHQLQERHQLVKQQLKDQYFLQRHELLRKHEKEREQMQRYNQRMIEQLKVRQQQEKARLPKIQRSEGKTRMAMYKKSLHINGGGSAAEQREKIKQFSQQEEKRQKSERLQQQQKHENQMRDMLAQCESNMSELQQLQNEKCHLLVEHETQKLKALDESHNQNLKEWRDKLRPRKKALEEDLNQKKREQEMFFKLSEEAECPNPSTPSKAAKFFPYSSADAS

[15] = target: PDGFRB (Homo sapiens, UniProt P09619); experiment: Kinase inhibition assay; type: biochemical; conditions: 1 μM
Chain of PDGFRB (P09619 33-1106): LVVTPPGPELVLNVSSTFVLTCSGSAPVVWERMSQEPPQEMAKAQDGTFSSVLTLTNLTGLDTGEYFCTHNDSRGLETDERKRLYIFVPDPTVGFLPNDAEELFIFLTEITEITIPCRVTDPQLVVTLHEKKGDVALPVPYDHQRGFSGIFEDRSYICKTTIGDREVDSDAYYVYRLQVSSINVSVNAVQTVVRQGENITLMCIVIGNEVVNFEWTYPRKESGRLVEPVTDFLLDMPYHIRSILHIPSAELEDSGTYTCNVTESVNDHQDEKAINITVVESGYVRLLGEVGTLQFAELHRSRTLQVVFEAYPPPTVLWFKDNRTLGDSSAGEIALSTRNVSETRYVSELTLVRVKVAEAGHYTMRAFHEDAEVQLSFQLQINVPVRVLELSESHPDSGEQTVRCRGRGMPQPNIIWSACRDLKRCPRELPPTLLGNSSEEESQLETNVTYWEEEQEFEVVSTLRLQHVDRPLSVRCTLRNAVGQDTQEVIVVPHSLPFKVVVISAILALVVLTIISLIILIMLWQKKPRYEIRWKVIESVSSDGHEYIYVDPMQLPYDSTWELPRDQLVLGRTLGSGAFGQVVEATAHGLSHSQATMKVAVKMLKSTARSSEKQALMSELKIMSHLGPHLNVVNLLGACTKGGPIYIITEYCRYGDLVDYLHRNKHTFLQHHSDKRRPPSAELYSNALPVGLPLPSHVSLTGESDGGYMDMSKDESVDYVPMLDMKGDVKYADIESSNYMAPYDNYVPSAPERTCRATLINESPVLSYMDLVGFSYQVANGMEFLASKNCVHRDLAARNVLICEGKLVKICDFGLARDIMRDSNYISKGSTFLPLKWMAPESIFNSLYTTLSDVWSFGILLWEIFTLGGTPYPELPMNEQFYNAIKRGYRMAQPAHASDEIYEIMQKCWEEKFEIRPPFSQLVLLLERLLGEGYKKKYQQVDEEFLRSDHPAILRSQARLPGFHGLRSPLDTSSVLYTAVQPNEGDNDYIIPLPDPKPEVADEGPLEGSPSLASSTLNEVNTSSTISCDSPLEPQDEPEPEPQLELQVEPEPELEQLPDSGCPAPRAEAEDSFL

[16] = system: MDA-MB-231 cells; experiment: Ki-67 immunofluorescence staining for proliferation; type: cell-based, human; conditions: MDA-MB-231, 1 μM, 72 hours
[17] = system: TU-BcX-4IC tumors; experiment: qRT-PCR of ex vivo treated PDX tumor pieces; type: cell-based, human; conditions: TU-BcX-4IC tumor pieces, 1 μM, 72 hours
[18] = system: TU-BcX-2O0 tumors; experiment: qRT-PCR of ex vivo treated PDX tumor pieces; type: cell-based, human; conditions: TU-BcX-2O0 tumor pieces, 1 μM, 72 hours
[19] = system: MDA-MB-231 M2 spheres; experiment: In vivo inoculation of pre-treated spheres, tumorigenesis and metastasis; design: species or system SCID/Beige mice; conditions: MDA-MB-231 M2 spheres pre-treated 1 μM 72 hours; all cell concentrations
Outline: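 M2 spheres were treated 72 h at 1 μM or with DMSO under low attachment, dissociated with TrypLE, and counted by Trypan Blue so that only viable cells were injected. Cells (1,000–200,000) went bilaterally into the mammary fat pads of SCID/Beige mice (N=5). Tumors were caliper-measured biweekly, then resected; mice were killed 20 days later. Lungs and livers were formalin-fixed, paraffin-embedded and H&E-stained, and metastases were quantified.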

C[C@@H](Oc1cc(-n2cnc3ccc(NC(=O)NC(C)(C)C)cc32)sc1C(N)=O)c1ccccc1Cl [GSK346294A]
MMP9 mRNA expression [1]: downregulated MMP9 expression, but not significantly
cFOS mRNA expression [1]: suppressive effects in all three TNBC cell lines, although not significantly
Nuclear area fraction [2]: most significantly reduced nuclear area fraction
Total cell area [2]: largest overall areas
IC50 ([3]; Homo sapiens, MDA-MB-231, 72 h, read-out: IC-50, number of cells remaining): 50 µM
Number of cells remaining compared to DMSO controls ([3]; MDA-MB-231, 1 μM, 72 hours): decreased the number of cells remaining
Mammosphere formation (sphere area) [4]: significantly suppressed mammosphere formation
Sphere area [5]: significantly increased sphere area
MMP9 mRNA expression [6]: Neither GSK346294A nor GSK448459A affected MMP9 expression
ZEB1 mRNA expression [6]: suppressed ZEB1 expression in TU-BcX-4IC cells albeit not significantly
cFOS mRNA expression [6]: suppressive effects in all three TNBC cell lines, although not significantly
CD24 mRNA expression [7]: increased CD24 expression
CDH1 mRNA expression [7]: increased epithelial markers CDH1 mRNA expression
Number of cells remaining compared to DMSO controls ([8]; BT-549, 1 μM, 72 hours): decreased the number of cells remaining
IC50 ([8]; Homo sapiens, BT-549, 72 h, read-out: IC-50, number of cells remaining): 1 µM
Activity against RET [9]: moderate activity
Cytotoxicity to PDX organoids [10]: not cytotoxic
Area of liver metastases per section [11]: minimally suppressed the area of liver metastases
Area of lung metastases per section [11]: did not affect the area of lung metastases
Growth of the primary tumor [11]: did not affect growth of the tumor
Metastasis to lungs and livers, overall [11]: did not effectively suppress metastasis
Number of liver metastases per section [11]: minimally suppressed
Number of metastases per lung section [11]: minimally reduce the overall number of metastases per lung section
CDH1 protein expression [12]: increased CDH1 protein
MMP9 protein expression [12]: suppressed the mesenchymal-associated proteins MMP9 and ZEB1
ZEB1 protein expression [12]: suppressed the mesenchymal-associated proteins MMP9 and ZEB1
Activity against BRSK2 [13]: moderate activity
Activity against LOK [14]: moderate activity
Binding activity to LOK [14]: 36%
Activity against PDGFRB [15]: moderate activity
Ki-67 positive cells (cell proliferation) [16]: increased the total number of cells expressing the Ki-67 marker
MMP9 mRNA levels [17]: did not reduce MMP9 levels
Reversal of mesenchymal phenotype on a transcript level [17]: did not reverse the mesenchymal phenotype
MMP9 mRNA levels [18]: did not reduce MMP9 levels
Reversal of mesenchymal phenotype on a transcript level [18]: did not reverse the mesenchymal phenotype
Area and number of lung and liver metastases [19]: consistently suppressed both overall area and number of metastases in all cell concentrations, although not significantly

Source: publication PMC8092417 (Anti-cancer drugs, 2020)
